Assays:
[1] = biological target: T1, Myelin-associated glycoprotein (Mus musculus) (UniProt P20917); experiment: Inhibition of mouse MAGd1-3Fc expressed in CHO-Lec 3.2.8.1 cells by hepten inhibition assay relative to sodium-(2R,4S,5R,6R)-5-acetamido-2-(benzyloxy)-6-((1S,2R)-3-(4-chlorobenzamido)-1,2-dihydroxypropyl)-4-hydroxytetrahydro-2H-pyran-2-carboxylate; assay type: cell-based
T1 sequence (whole entry): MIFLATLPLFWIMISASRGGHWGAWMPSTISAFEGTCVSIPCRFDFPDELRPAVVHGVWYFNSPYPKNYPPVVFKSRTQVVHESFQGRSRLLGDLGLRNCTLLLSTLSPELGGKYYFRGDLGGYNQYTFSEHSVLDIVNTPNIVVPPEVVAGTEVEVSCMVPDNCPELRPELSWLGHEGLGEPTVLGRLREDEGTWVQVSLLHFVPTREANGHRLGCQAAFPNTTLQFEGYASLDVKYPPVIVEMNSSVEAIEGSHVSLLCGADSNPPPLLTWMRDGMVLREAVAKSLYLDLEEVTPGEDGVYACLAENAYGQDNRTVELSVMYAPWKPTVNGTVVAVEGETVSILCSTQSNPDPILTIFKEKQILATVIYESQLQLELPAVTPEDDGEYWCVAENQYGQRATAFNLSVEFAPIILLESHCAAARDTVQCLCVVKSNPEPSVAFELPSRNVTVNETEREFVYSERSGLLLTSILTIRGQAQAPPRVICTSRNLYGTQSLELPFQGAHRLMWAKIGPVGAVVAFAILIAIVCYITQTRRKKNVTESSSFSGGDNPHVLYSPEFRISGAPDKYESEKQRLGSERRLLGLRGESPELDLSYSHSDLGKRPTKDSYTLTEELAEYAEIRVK
How it was run: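 Fetuin-coated microtiter plates. Murine MAGd1-3-Fc (from CHO-Lec 3.2.8.1, dialyzed into 10 mM phosphate pH 7.4) bound in the presence of 7-8 inhibitor concentrations, in triplicate. Bound protein detected with alkaline phosphatase-labeled anti-Fc, read as initial rate of fluorescein release from fluorescein diphosphate. IC50 from binding curves converted to rIC50. At least three independent titrations.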

[2] = biological target: T2, Myelin-associated glycoprotein (Mus musculus, UniProt P20917); experiment: Binding affinity to mouse MAGd1-3Fc expressed in CHO-Lec 3.2.8.1 cells by SPR analysis
T2 sequence (P20917 whole entry): T1 sequence (whole entry)
How it was run: (§1)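 Murine MAGd1-3-Fc (purified from CHO-Lec 3.2.8.1 supernatant) captured at 30-40 μg/mL to about 2000 RU on protein A, which was amine-coupled to a CM5 chip. Runs at 25 °C, 20 μL/min, with 1 min injection and 1 min dissociation. Ten-fold dilution series in duplicate, double blank referenced. Negative sensorgrams mirrored; equilibrium KD.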

[3] = Octanol-water distribution coefficient, log D at pH 7.4 by shake-flask technique; assay type: physicochemical
[4] = Stability in artificial cerebrospinal fluid at 37 degC […]; assay type: physicochemical; conditions: read-out: Stability
[5] = Stability in buffer solution at 37 degC after 19 hrs; assay type: physicochemical; conditions: read-out: Stability
[6] = biological target: T1, Myelin-associated glycoprotein (Mus musculus); experiment: Relative binding affinity to mouse MAGd1-3Fc expressed in CHO-Lec 3.2.8.1 cells by NMR analysis relative to compound 4
[7] = biological target: T2, Myelin-associated glycoprotein; experiment: Binding affinity to mouse MAGd1-3Fc expressed in CHO-Lec 3.2.8.1 cells under HBS-EP condition by CM5 chip SPR analysis; how it was run: as §1
[8] = biological target: T2, Myelin-associated glycoprotein; experiment: Binding affinity to mouse MAGd1-3Fc expressed in CHO-Lec 3.2.8.1 cells under HEPES condition by CM5 chip SPR analysis
How it was run: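 Murine MAGd1-3-Fc captured on protein A on a CM5 chip. Running buffer carried 50 mM instead of 10 mM HEPES to raise buffer capacity. SPR at 25 °C, 20 μL/min, 1 min injection and 1 min dissociation, double blank referenced. KD taken at equilibrium from mirrored sensorgrams.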

[9] = biological target: T2, Myelin-associated glycoprotein; experiment: Binding affinity to mouse MAGd1-3Fc expressed in CHO-Lec 3.2.8.1 cells under NaCl condition by CM5 chip SPR analysis
How it was run: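 SPR on a CM5 chip with protein A-captured murine MAGd1-3-Fc. Salt was raised to 150-500 mM NaCl to exclude ionic repulsion. Runs at 25 °C, 20 μL/min, 1 min contact and 1 min dissociation, double blank referenced. Equilibrium KD from mirrored sensorgrams.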

[10] = biological target: T2, Myelin-associated glycoprotein; experiment: Binding affinity to mouse MAGd1-3Fc expressed in CHO-Lec 3.2.8.1 cells under carboxymethyl-dextran sodium salt condition by CM5 chip SPR analysis
How it was run: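 Dextran (1 mg/mL) added to the running buffer to test nonspecific binding to the matrix. Murine MAGd1-3-Fc captured via protein A on a CM5 chip. Runs at 25 °C, 20 μL/min, 1 min injection and 1 min dissociation. Equilibrium KD from mirrored sensorgrams.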

[11] = biological target: T2, Myelin-associated glycoprotein; experiment: Binding affinity to mouse MAGd1-3Fc expressed in CHO-Lec 3.2.8.1 cells under HBS-EP condition by CM4 chip SPR analysis
How it was run: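 Protein A was amine-coupled to a CM4 chip (lower carboxylate density) and murine MAGd1-3-Fc captured on it. Run in HBS-EP at 25 °C, 20 μL/min, with 1 min association and 1 min dissociation. Ten-fold dilution series in duplicate, double blank referenced. Negative sensorgrams mirrored to give equilibrium KD.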

[12] = biological target: T2, Myelin-associated glycoprotein; experiment: Binding affinity to mouse MAGd1-3Fc expressed in CHO-Lec 3.2.8.1 cells by biocore; assay type: cell-based; how it was run: as §1

Row | SMILES | Ratio [1] | Kd [2] | logD [3] | further results
1 | O=C(CF)N[C@H]1[C@H]([C@@H](O)[C@H](O)CNC(=O)c2ccc(Cl)cc2)O[C@@](OCc2cccc(F)c2F)(C(=O)O)C[C@@H]1O | 0.02 | 0.5 µM | -0.26 | remaining [4]: 95%; remaining at 19 h [5]: 95%
2 | CC(=O)N[C@H]1[C@H]([C@@H](O)[C@H](O)CNC(=O)c2ccc(Cl)cc2)O[C@@](OCc2c(F)c(F)c(F)c(F)c2F)(C(=O)O)C[C@@H]1O | 0.26 | 6.1 µM | -0.11 | –
3 | CC(=O)N[C@H]1[C@H]([C@@H](O)[C@H](O)CNC(=O)c2cccc(Cl)c2)O[C@@](OCc2ccccc2)(C(=O)O)C[C@@H]1O | 2.65 | 33.9 µM | – | –
4 | O=C(NC[C@@H](O)[C@H](O)[C@@H]1O[C@@](OCc2cccc(F)c2F)(C(=O)O)C[C@H](O)[C@H]1NC(=O)C1CC1)c1ccc(Cl)cc1 | 0.1 | 4.1 µM | 0.31 | –
5 | CS(=O)(=O)N[C@H]1[C@H]([C@@H](O)[C@H](O)CNC(=O)c2ccc(Cl)cc2)O[C@@](OCc2cccc(F)c2F)(C(=O)O)C[C@@H]1O | 0.6 | 17 µM | -0.17 | –
6 | O=C(CCl)N[C@H]1[C@H]([C@@H](O)[C@H](O)CNC(=O)c2ccc(Cl)cc2)O[C@@](OCc2cccc(F)c2F)(C(=O)O)C[C@@H]1O | 0.07 | 2.1 µM | 0.35 | –
7 | CC(=O)N[C@H]1[C@H]([C@@H](O)[C@H](O)CNC(=O)c2ccc(Cl)cc2)O[C@@](OCc2cccc(Cl)c2Cl)(C(=O)O)C[C@@H]1O | 0.5 | 4.3 µM | 0.53 | –
8 | CC(=O)N[C@H]1[C@H]([C@@H](O)[C@H](O)CNC(=O)c2ccc(Cl)cc2)O[C@@](OCc2cccc(F)c2F)(C(=O)O)C[C@@H]1O | 0.3 | 2.4 µM | -0.27 | remaining [4]: 95%; remaining at 19 h [5]: 95%; Ratio [6]: 34.4
9 | CC(=O)N[C@H]1[C@H]([C@@H](O)[C@H](O)CNC(=O)c2ccccc2)O[C@@](OCc2ccccc2)(C(=O)O)C[C@@H]1O | 1.5 | 26 µM | – | Kd [7]: 21.8 µM; Kd [8]: 17.6 µM; Kd [9]: 14.9 µM; Kd [10]: 17.8 µM; Kd [11]: 20 µM
10 | O=C(NC[C@@H](O)[C@H](O)[C@@H]1O[C@@](OCc2cccc(F)c2F)(C(=O)O)C[C@H](O)[C@H]1NC(=O)C1CCC1)c1ccc(Cl)cc1 | 0.14 | 5.8 µM | 0.75 | –
11 | CC(=O)N[C@H]1[C@H]([C@@H](O)[C@H](O)CNC(=O)c2ccccc2)O[C@@](OCc2c[nH]nn2)(C(=O)O)C[C@@H]1O | 0.74 | 11.7 µM | – | –
12 | CC(=O)N[C@H]1[C@H]([C@@H](O)[C@H](O)CNC(=O)c2ccc(Cl)c(Cl)c2)O[C@@](OCc2ccccc2)(C(=O)O)C[C@@H]1O | 1.61 | 19.2 µM | – | –
13 | CC(=O)N[C@H]1[C@H]([C@@H](O)[C@H](O)CNC(=O)c2ccc(Cl)cc2)O[C@@](OCc2ccc(Cl)cc2)(C(=O)O)C[C@@H]1O | 1.3 | 15 µM | 0.36 | –
14 | CC(=O)N[C@H]1[C@H]([C@@H](O)[C@H](O)CNC(=O)c2ccc(Cl)cc2)O[C@@](OCc2ccc(F)cc2)(C(=O)O)C[C@@H]1O | 1.2 | 13 µM | -0.11 | –
15 | O=C(O)N[C@H]1[C@H]([C@H](O)[C@H](O)CNC(=O)c2ccc(Cl)cc2)O[C@@](O[C@H]2[C@@H](O)[C@@H](CO)O[C@@H](O[C@@H]3CCO[C@H](COCc4ccc(-c5ccccc5)cc4)[C@@H]3O)[C@@H]2O)(C(=O)O)C[C@@H]1O | 0.52 | 2.83 µM | – | –
16 | CC(=O)N[C@H]1[C@H]([C@@H](O)[C@H](O)CNC(=O)c2ccc(Cl)cc2)O[C@@](OCc2ccc3ccccc3c2)(C(=O)O)C[C@@H]1O | 0.74 | 11.6 µM | 0.58 | –
17 | O=C(NC[C@@H](O)[C@H](O)[C@@H]1O[C@@](OCc2cccc(F)c2F)(C(=O)O)C[C@H](O)[C@H]1NS(=O)(=O)c1ccccc1[N+](=O)[O-])c1ccc(Cl)cc1 | 0.05 | 1.4 µM | 0.87 | –
18 | CO[C@]1(C(=O)O)C[C@H](O)[C@@H](NC(C)=O)[C@H]([C@@H](O)[C@H](O)CNC(=O)c2ccccc2)O1 | 18 | 137 µM | – | Kd [12]: 137 µM
19 | CC(=O)N[C@H]1[C@H]([C@@H](O)[C@H](O)CNC(=O)c2ccc(Cl)cc2)O[C@@](OCc2ccccc2)(C(=O)O)C[C@@H]1O | 1 | 17 µM | – | –
20 | COCC(=O)N[C@H]1[C@H]([C@@H](O)[C@H](O)CNC(=O)c2ccc(Cl)cc2)O[C@@](OCc2cccc(F)c2F)(C(=O)O)C[C@@H]1O | 0.14 | 2.3 µM | 0.06 | –
